One assay addresses Neuromedin-U receptor 2 (Homo sapiens, UniProt Q9GZQ4). The assay can be described thus: Agonist activity at human NMUR2 expressed in HEK293 cells at 1 to 100 nM by calcium mobilization assay relative to NMU. In kind it is functional, cell-based. In outline:
(§1)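 HEK293 cells transiently transfected with human NMUR1 or NMUR2 plasmid (FuGENE6), reseeded 18 h post-transfection at 4.0 × 10^4 cells/well on poly-D-lysine. After 18 h, loaded 40 min with 4 μM Fluo-4-AM in HBSS/HEPES/probenecid buffer pH 7.4 with 1% FCS, then washed. Peptides in buffer with 0.05% BSA and 0.001% Triton X-100. Maximal FLIPR signal expressed as % of hNMU at 1000 nM.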
(In general: A change in cytosolic calcium serves as a functional read-out for many receptors and channels.)

For assay [1], the target named is T1, Neuromedin-U receptor 1 (Homo sapiens) (UniProt Q9HB89).
T1 sequence (whole entry): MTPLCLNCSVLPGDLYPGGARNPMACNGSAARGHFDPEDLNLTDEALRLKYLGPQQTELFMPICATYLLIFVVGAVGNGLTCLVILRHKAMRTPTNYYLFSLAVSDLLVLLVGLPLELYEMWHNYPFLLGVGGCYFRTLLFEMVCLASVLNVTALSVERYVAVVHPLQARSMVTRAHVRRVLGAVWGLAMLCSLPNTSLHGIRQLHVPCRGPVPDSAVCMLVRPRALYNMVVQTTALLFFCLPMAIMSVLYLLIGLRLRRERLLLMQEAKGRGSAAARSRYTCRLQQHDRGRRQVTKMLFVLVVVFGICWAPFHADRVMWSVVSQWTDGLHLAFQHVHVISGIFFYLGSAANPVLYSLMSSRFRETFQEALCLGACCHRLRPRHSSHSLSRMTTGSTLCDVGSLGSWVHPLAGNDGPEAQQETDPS
The assay can be described thus: Agonist activity at human NMUR1 expressed in HEK293 cells at 1 to 100 nM by calcium mobilization assay relative to NMU. In kind it is functional, cell-based. In outline:
as §1

Activity calls are given as the source filed them. No cut-off for these calls is given here. Where a SMILES comes first, the peptide text is derived from it. [ ]: non-standard residue; d: D form. The star is where a group is joined. Quinoline(6-carbonyl) = O=C(c1ccc2ncccc2c1)*; Propanoyl(3-(3-pyridyl)) = O=C(CCc1cccnc1)*; Acetyl(pyridin-2-yl) = O=C(Cc1ccccn1)*; 1Nal = N[C@@H](Cc1cccc2ccccc12)C(=O)O; Butanoyl(4-cHex) = O=C(CCCC1CCCCC1)*; Propanoyl(3-cHex) = O=C(CCC1CCCCC1)*; Acetyl(3-pyridyl) = O=C(Cc1cccnc1)*; Acetyl(4-pyridyl) = O=C(Cc1ccncc1)*; Butanoyl(4-Ph) = O=C(CCCc1ccccc1)*; Hydrocinnamoyl = O=C(CCc1ccccc1)*; Quinaldoyl = O=C(c1ccc2ccccc2n1)*; Cha = N[C@@H](CC1CCCCC1)C(=O)O; Agb = N=C(N)NCC[C@H](N)C(=O)O; Agp = N=C(N)NC[C@H](N)C(=O)O; Chg = N[C@H](C(=O)O)C1CCCCC1; Nle = CCCC[C@H](N)C(=O)O; Dab = NCC[C@H](N)C(=O)O; Nva = CCC[C@H](N)C(=O)O; Dap = NC[C@H](N)C(=O)O; PhAc = O=C(Cc1ccccc1)*; X1 = O=C(Cn1ccnc1)*

Sequence of Neuromedin-U receptor 2 (Q9GZQ4 whole entry): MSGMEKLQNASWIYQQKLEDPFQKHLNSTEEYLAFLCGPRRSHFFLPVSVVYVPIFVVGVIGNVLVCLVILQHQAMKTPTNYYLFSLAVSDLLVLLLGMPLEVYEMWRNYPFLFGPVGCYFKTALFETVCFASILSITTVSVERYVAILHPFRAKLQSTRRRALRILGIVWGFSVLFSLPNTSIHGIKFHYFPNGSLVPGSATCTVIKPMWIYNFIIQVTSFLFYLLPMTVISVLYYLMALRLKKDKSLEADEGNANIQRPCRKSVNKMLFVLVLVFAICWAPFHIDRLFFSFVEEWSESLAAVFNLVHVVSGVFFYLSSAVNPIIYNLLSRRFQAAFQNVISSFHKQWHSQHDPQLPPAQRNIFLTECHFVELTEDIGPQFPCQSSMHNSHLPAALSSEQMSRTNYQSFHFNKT

For the molecule `CC(C)C[C@H](NC(=O)CCCc1ccccc1)C(=O)N[C@@H](Cc1ccccc1)C(=O)N[C@@H](CCCNC(=N)N)C(=O)N1CCC[C@H]1C(=O)N[C@@H](CCCNC(=N)N)C(=O)N[C@@H](CC(N)=O)C(N)=O` ({Butanoyl(4-Ph)}-LFRPRN-NH2), the result at Neuromedin-U receptor 2 was Active.
The same measure, in the same setting: as for `CC(C)C[C@H](NC(=O)CCC1CCCCC1)C(=O)N[C@@H](Cc1ccccc1)C(=O)N[C@@H](CCCNC(=N)N)C(=O)N1CCC[C@H]1C(=O)N[C@@H](CCCNC(=N)N)C(=O)N[C@@H](CC(N)=O)C(N)=O` ({Propanoyl(3-cHex)}-LFRPRN-NH2), the entry is “Active”.
Consider `CC(C)C[C@H](NC(=O)[C@H](CCCNC(=N)N)NC(=O)[C@@H]1CCCN1C(=O)[C@H](CCCNC(=N)N)NC(=O)[C@H](Cc1ccccc1)NC(=O)[C@H](CC(C)C)NC(=O)CCc1ccccc1)C(N)=O` (Hydrocinnamoyl-LFRPRL-NH2), for which the outcome (in assay [1]; on Neuromedin-U receptor 2) was inactive.
On to `CC(C)C[C@H](NC(=O)Cc1ccccc1)C(=O)N[C@@H](Cc1ccccc1)C(=O)N[C@@H](CCCNC(=N)N)C(=O)N1CCC[C@H]1C(=O)N[C@@H](CCCNC(=N)N)C(=O)N[C@@H](CC(N)=O)C(N)=O` (PhAc-LFRPRN-NH2), for which the outcome in assay [1] was Active.
As to `CC(C)C[C@H](NC(=O)CCc1ccccc1)C(=O)N[C@@H](Cc1ccccc1)C(=O)N[C@@H](CCCNC(=N)N)C(=O)N1CCC[C@H]1C(=O)N[C@@H](CCCNC(=N)N)C(=O)N[C@@H](CCN)C(N)=O` (Hydrocinnamoyl-LFRPR[Dab]-NH2), the outcome (in assay [1]; at Neuromedin-U receptor 2) was inactive.
As for `CC(C)C[C@H](NC(=O)CCc1cccnc1)C(=O)N[C@@H](Cc1ccccc1)C(=O)N[C@@H](CCCNC(=N)N)C(=O)N1CCC[C@H]1C(=O)N[C@@H](CCCNC(=N)N)C(=O)N[C@@H](CC(N)=O)C(N)=O` ({Propanoyl(3-(3-pyridyl))}-LFRPRN-NH2), in assay [1], the outcome was Active.
As for `CC(C)C[C@H](NC(=O)CCC1CCCCC1)C(=O)N[C@H](C(=O)N[C@@H](CN)C(=O)N1CCC[C@H]1C(=O)N[C@@H](CCCNC(=N)N)C(=O)N[C@@H](CC(N)=O)C(N)=O)C1CCCCC1` ({Propanoyl(3-cHex)}-L[Chg][Dap]PRN-NH2), the outcome on Neuromedin-U receptor 2 was Active.
Turning to `N=C(N)NCCC[C@H](NC(=O)[C@@H]1CCCN1C(=O)[C@H](CCCNC(=N)N)NC(=O)[C@H](Cc1ccccc1)NC(=O)[C@H](Cc1ccccc1)NC(=O)c1ccc2ccccc2n1)C(=O)N[C@@H](CC(N)=O)C(N)=O` (Quinaldoyl-FFRPRN-NH2), in assay [1], the outcome was inactive.
With `CC(C)C[C@H](NC(=O)CCc1ccccc1)C(=O)N[C@@H](Cc1ccccc1)C(=O)N[C@@H](CN)C(=O)N1CCC[C@H]1C(=O)N[C@@H](CCCNC(=N)N)C(=O)N[C@@H](CC(N)=O)C(N)=O` (Hydrocinnamoyl-LF[Dap]PRN-NH2), the outcome on Neuromedin-U receptor 2 was Active.
As for `CC(C)C[C@H](NC(=O)CCc1ccccc1)C(=O)N[C@@H](Cc1ccccc1)C(=O)N[C@@H](CCCNC(=N)N)C(=O)N1CCC[C@H]1C(=O)N[C@@H](CCCNC(=N)N)C(=O)N[C@@H](CC(=O)O)C(N)=O` (Hydrocinnamoyl-LFRPRD-NH2), the result (in assay [1]; at Neuromedin-U receptor 2) was inactive.
For the molecule H-FLFRPRN-NH2, the outcome (in assay [1]; at Neuromedin-U receptor 2) was Active.
Regarding `N=C(N)NCCC[C@H](NC(=O)[C@@H]1CCCN1C(=O)[C@H](CCCNC(=N)N)NC(=O)[C@H](Cc1ccccc1)NC(=O)[C@H](Cc1ccccc1)NC(=O)Cc1ccccn1)C(=O)N[C@@H](CC(N)=O)C(N)=O` ({Acetyl(pyridin-2-yl)}-FFRPRN-NH2), in assay [1], the outcome was Active.
On to `CC(C)C[C@H](NC(=O)CCC1CCCCC1)C(=O)N[C@@H](CC1CCCCC1)C(=O)N[C@@H](CCCNC(=N)N)C(=O)N1CCC[C@H]1C(=O)N[C@@H](CCCNC(=N)N)C(=O)N[C@@H](CC(N)=O)C(N)=O` ({Propanoyl(3-cHex)}-L[Cha]RPRN-NH2), for which, at Neuromedin-U receptor 2, the result was Active.
The same measure, in the same setting: to `CCC[C@H](NC(=O)[C@H](CC(C)C)NC(=O)CCC1CCCCC1)C(=O)N[C@@H](CN)C(=O)N1CCC[C@H]1C(=O)N[C@@H](CCCNC(=N)N)C(=O)N[C@@H](CC(N)=O)C(N)=O` ({Propanoyl(3-cHex)}-L[Nva][Dap]PRN-NH2) belongs “Active”.
Regarding `N=C(N)NCCC[C@H](NC(=O)[C@@H]1CCCN1C(=O)[C@H](CCCNC(=N)N)NC(=O)[C@H](Cc1ccccc1)NC(=O)[C@H](Cc1c[nH]c2ccccc12)NC(=O)CCc1cccnc1)C(=O)N[C@@H](CC(N)=O)C(N)=O` ({Propanoyl(3-(3-pyridyl))}-WFRPRN-NH2), the outcome in assay [1] was Active.
For `CC(C)C[C@H](NC(=O)CCc1ccccc1)C(=O)N[C@@H](Cc1ccccc1)C(=O)N[C@@H](CNC(=N)N)C(=O)N1CCC[C@H]1C(=O)N[C@@H](CCCNC(=N)N)C(=O)N[C@@H](CC(N)=O)C(N)=O` (Hydrocinnamoyl-LF[Agp]PRN-NH2), on Neuromedin-U receptor 2, the outcome was Active.
With `CCCC[C@H](NC(=O)[C@H](CC(C)C)NC(=O)CCC1CCCCC1)C(=O)N[C@@H](CN)C(=O)N1CCC[C@H]1C(=O)N[C@@H](CCCNC(=N)N)C(=O)N[C@@H](CC(N)=O)C(N)=O` ({Propanoyl(3-cHex)}-L[Nle][Dap]PRN-NH2), the outcome at Neuromedin-U receptor 2 was Active.
On the same count and under the same terms, as for `CC(C)C[C@H](NC(=O)CCc1ccccc1)C(=O)N[C@@H](Cc1ccccc1)C(=O)N[C@@H](CCNC(=N)N)C(=O)N1CCC[C@H]1C(=O)N[C@@H](CCCNC(=N)N)C(=O)N[C@@H](CC(N)=O)C(N)=O` (Hydrocinnamoyl-LF[Agb]PRN-NH2), the entry is “Active”.
As to `N=C(N)NCCC[C@H](NC(=O)[C@@H]1CCCN1C(=O)[C@H](CCCNC(=N)N)NC(=O)[C@H](Cc1ccccc1)NC(=O)[C@H](Cc1ccccc1)NC(=O)Cn1ccnc1)C(=O)N[C@@H](CC(N)=O)C(N)=O` (X1-FFRPRN-NH2), the outcome in assay [1] was Active.
With `CC(C)C[C@H](NC(=O)CCC1CCCCC1)C(=O)N[C@@H](CC1CCCCC1)C(=O)N[C@@H](CN)C(=O)N1CCC[C@H]1C(=O)N[C@@H](CCCNC(=N)N)C(=O)N[C@@H](CC(N)=O)C(N)=O` ({Propanoyl(3-cHex)}-L[Cha][Dap]PRN-NH2), the result on Neuromedin-U receptor 2 was Active.
For the molecule `N=C(N)NCCC[C@H](NC(=O)[C@@H]1CCCN1C(=O)[C@H](CCCNC(=N)N)NC(=O)[C@H](Cc1ccccc1)NC(=O)[C@H](Cc1ccccc1)NC(=O)CCc1cccnc1)C(=O)N[C@@H](CC(N)=O)C(N)=O` ({Propanoyl(3-(3-pyridyl))}-FFRPRN-NH2), the result in assay [1] was Active.
As to `N=C(N)NCCC[C@H](NC(=O)[C@@H]1CCCN1C(=O)[C@H](CCCNC(=N)N)NC(=O)[C@H](Cc1ccccc1)NC(=O)[C@H](Cc1ccccc1)NC(=O)Cc1ccncc1)C(=O)N[C@@H](CC(N)=O)C(N)=O` ({Acetyl(4-pyridyl)}-FFRPRN-NH2), the outcome in assay [1] was Active.
As for `CC[C@H](C)[C@H](NC(=O)[C@H](CC(C)C)NC(=O)CCC1CCCCC1)C(=O)N[C@@H](CN)C(=O)N1CCC[C@H]1C(=O)N[C@@H](CCCNC(=N)N)C(=O)N[C@@H](CC(N)=O)C(N)=O` ({Propanoyl(3-cHex)}-LI[Dap]PRN-NH2), the outcome on Neuromedin-U receptor 2 was Active.
As to `N=C(N)NCCC[C@H](NC(=O)[C@@H]1CCCN1C(=O)[C@H](CCCNC(=N)N)NC(=O)[C@H](Cc1ccccc1)NC(=O)[C@H](Cc1ccccc1)NC(=O)c1ccc2ncccc2c1)C(=O)N[C@@H](CC(N)=O)C(N)=O` ({Quinoline(6-carbonyl)}-FFRPRN-NH2), the result in assay [1] was inactive.
The same measure, in the same setting: as for `N=C(N)NCCC[C@H](NC(=O)[C@@H]1CCCN1C(=O)[C@H](CCCNC(=N)N)NC(=O)[C@H](Cc1ccccc1)NC(=O)[C@H](Cc1cccc2ccccc12)NC(=O)CCc1cccnc1)C(=O)N[C@@H](CC(N)=O)C(N)=O` ({Propanoyl(3-(3-pyridyl))}-[1Nal]FRPRN-NH2), the entry is “Active”.
For the molecule `CC(C)C[C@H](NC(=O)CCc1ccccc1)C(=O)N[C@@H](CC1CCCCC1)C(=O)N[C@@H](CCCNC(=N)N)C(=O)N1CCC[C@H]1C(=O)N[C@@H](CCCNC(=N)N)C(=O)N[C@@H](CC(N)=O)C(N)=O` (Hydrocinnamoyl-L[Cha]RPRN-NH2), the outcome at Neuromedin-U receptor 2 was Active.
Same read-out and setting: as for `CC(C)C[C@H](NC(=O)CCc1ccccc1)C(=O)N[C@@H](Cc1ccccc1)C(=O)N[C@@H](CCCCN)C(=O)N1CCC[C@H]1C(=O)N[C@@H](CCCNC(=N)N)C(=O)N[C@@H](CC(N)=O)C(N)=O` (Hydrocinnamoyl-LFKPRN-NH2), the entry is “inactive”.
As for `N=C(N)NCCC[C@H](NC(=O)[C@@H]1CCCN1C(=O)[C@H](CCCNC(=N)N)NC(=O)[C@H](Cc1ccccc1)NC(=O)[C@H](Cc1ccccc1)NC(=O)Cc1cccnc1)C(=O)N[C@@H](CC(N)=O)C(N)=O` ({Acetyl(3-pyridyl)}-FFRPRN-NH2), in assay [1], the outcome was Active.
In the case of `CC(C)C[C@H](NC(=O)CCCC1CCCCC1)C(=O)N[C@@H](Cc1ccccc1)C(=O)N[C@@H](CCCNC(=N)N)C(=O)N1CCC[C@H]1C(=O)N[C@@H](CCCNC(=N)N)C(=O)N[C@@H](CC(N)=O)C(N)=O` ({Butanoyl(4-cHex)}-LFRPRN-NH2), the outcome on Neuromedin-U receptor 2 was Active.
Same read-out and setting: to `CC(C)C[C@H](NC(=O)CCc1ccccc1)C(=O)N[C@@H](Cc1ccccc1)C(=O)N[C@@H](CCN)C(=O)N1CCC[C@H]1C(=O)N[C@@H](CCCNC(=N)N)C(=O)N[C@@H](CC(N)=O)C(N)=O` (Hydrocinnamoyl-LF[Dab]PRN-NH2) belongs “Active”.

For the origin of these results see ChEMBL document CHEMBL3351814, “Discovery of selective hexapeptide agonists to human neuromedin U receptors types 1 and 2” (J Med Chem, 2014).
